{"source": "ChEMBL document CHEMBL1148398", "about": "“Design, synthesis, and biological evaluation of thio-containing compounds with serum HDL-cholesterol-elevating properties” (2004)", "key": {"Rattus norvegicus [1]": {"test_system": "Rattus norvegicus", "experiment": "Effect of compound on high-density lipoprotein cholesterol levels in 7th group of normal chow-fed male rats after a dose of 100 mg/kg/day", "format": "functional, organism-based"}, "Rattus norvegicus [2]": {"test_system": "Rattus norvegicus", "experiment": "Effect of compound on high-density lipoprotein cholesterol levels in 4th group of normal chow-fed male rats after a dose of 10 mg/kg/day", "format": "functional, organism-based"}, "Rattus norvegicus [3]": {"test_system": "Rattus norvegicus", "experiment": "Effect of compound on aspartate aminotransferase (AST) levels in 6th group of normal chow-fed male rats after a dose of 50 mg/kg/day", "format": "functional, organism-based", "procedure,_shortened": "(§1)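 Male Sprague–Dawley CD rats (60–80 g) on standard chow under a reversed 12 h light/dark cycle. Compound was suspended in 1.3% Tween 80/0.25% CMC and given as a single daily oral gavage dose for 4 days. Rats were fasted overnight and killed 24 h after the last dose. Serum ALT, AST, ALKP and LDH were read on a clinical analyzer. Weight gain was start versus end weight. Mean ± SEM, n = 6.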"}, "Rattus norvegicus [4]": {"test_system": "Rattus norvegicus", "experiment": "Effect of compound on liver weight in 5th group of normal chow-fed male rats after a dose of 20 mg/kg/day", "format": "functional", "procedure,_shortened": "(§2)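 Male Sprague–Dawley CD rats, 60–80 g, on chow with a reverse 12 h light/dark cycle. Given one oral gavage dose daily for 4 days, suspended in 1.3% Tween 80/0.25% CMC. Fasted overnight and sacrificed 24 h after the last dose for blood and liver. Serum liver enzymes read on a clinical analyzer. Six per group, mean ± SEM.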"}, "Rattus norvegicus [5]": {"test_system": "Rattus norvegicus", "experiment": "Effect of compound on relative liver weight in 1st group of normal chow-fed male rats after a dose of 1 mg/kg/day", "format": "functional", "procedure,_shortened": "(§3)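 Chow-fed male Sprague–Dawley CD rats, 60–80 g, dosed by oral gavage once daily for 4 days in 1.3% Tween 80/0.25% CMC. Fasted overnight and sacrificed 24 h after the last dose. Liver weight expressed as % of body weight at termination. Six per group, mean ± SEM.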"}, "Cricetinae gen. sp. [6]": {"test_system": "Cricetinae gen. sp.", "experiment": "Effect of compound on low-density lipoprotein cholesterol levels in 3rd group of cholesterol-fed male hamsters at 30 mg/kg/day after 14 days of treatment", "conditions": "Mesocricetus auratus"}, "Rattus norvegicus [7]": {"test_system": "Rattus norvegicus", "experiment": "Effect of compound on aspartate aminotransferase (AST) levels in 7th group of normal chow-fed male rats after a dose of 100 mg/kg/day", "format": "functional, organism-based", "procedure,_shortened": "as §1"}, "Cricetinae gen. sp. [8]": {"test_system": "Cricetinae gen. sp.", "experiment": "Effect of compound on high-density lipoprotein cholesterol levels in 4th group of cholesterol-fed male hamsters at 100 mg/kg/day after 14 days of treatment", "conditions": "Mesocricetus auratus"}, "Rattus norvegicus [9]": {"test_system": "Rattus norvegicus", "experiment": "Effect of compound on aspartate aminotransferase (AST) levels in 1st group of normal chow-fed male rats after a dose of 1 mg/kg/day", "format": "functional, organism-based", "procedure,_shortened": "as §1"}, "Rattus norvegicus [10]": {"test_system": "Rattus norvegicus", "experiment": "Effect of compound on low-density lipoprotein cholesterol levels in 2nd group of normal chow-fed male rats after a dose of 2 mg/kg/day", "format": "functional, organism-based", "procedure,_shortened": "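Male Sprague–Dawley CD rats, 60–80 g, on standard chow with reverse 12 h light/dark cycle. One oral gavage dose daily for 4 days, suspended in 1.3% Tween 80 and 0.25% CMC. Fasted overnight; sacrificed 24 h after the last dose. Serum TC on clinical analyzer, lipoproteins by FPLC with cholesterol per fraction, T4 on analyzer. Mean ± SEM, six rats per group.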"}, "Rattus norvegicus [11]": {"test_system": "Rattus norvegicus", "experiment": "Effect of compound on aspartate aminotransferase (AST) levels in 4th group of normal chow-fed male rats after a dose of 10 mg/kg/day", "format": "functional, organism-based", "procedure,_shortened": "as §1"}, "Rattus norvegicus [12]": {"test_system": "Rattus norvegicus", "experiment": "Effect of compound on liver weight in 6th group of normal chow-fed male rats after a dose of 50 mg/kg/day", "format": "functional", "procedure,_shortened": "as §2"}, "Rattus norvegicus [13]": {"test_system": "Rattus norvegicus", "experiment": "Effect of compound on relative liver weight in 7th group of normal chow-fed male rats after a dose of 100 mg/kg/day", "format": "functional", "procedure,_shortened": "as §3"}, "Rattus norvegicus [14]": {"test_system": "Rattus norvegicus", "experiment": "Effect of compound on serum high-density lipoprotein cholesterol concentration in chow-fed male rats at a dose of 0 mg/kg/day", "format": "functional, organism-based", "procedure,_shortened": "(§4)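 Separate dose-response study in male Sprague–Dawley CD rats, 60–80 g, on chow. Oral gavage once daily for 4 days in 1.3% Tween 80 / 0.25% CMC; fasted overnight, bled 24 h after last dose. Apo-A1 by ELISA with rabbit anti-rat primary, alkaline phosphatase-conjugated anti-rabbit IgG and p-nitrophenyl phosphate substrate. HDL-C by FPLC fractionation. Mean ± SEM, six per group.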"}, "Cricetinae gen. sp. [15]": {"test_system": "Cricetinae gen. sp.", "experiment": "Percent change in triglycerides following oral administration of compound in hypercholesterolemic hamsters at 100 mg/kg/day for 14 days", "format": "functional", "procedure,_shortened": "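Male Syrian Golden hamsters pre-fed chow plus 0.25% cholesterol for 2 weeks and kept on it. Dosed 100 mg/kg/day by oral gavage in 2% Tween 80/saline for 14 days. Serum total cholesterol and glycerol-blanked triglycerides read enzymatically; lipoproteins separated by FPLC with cholesterol measured in each fraction. % change versus vehicle controls; six per group, p < 0.05.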"}, "Rattus norvegicus [16]": {"test_system": "Rattus norvegicus", "experiment": "Effect of compound on very low-density lipoprotein cholesterol levels in 4th group of normal chow-fed male rats after a dose of 10 mg/kg/day", "format": "functional, organism-based", "procedure,_shortened": "(§5)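 Male Sprague–Dawley CD rats (60–80 g) on Purina 5001 chow with a reverse 12 h light/dark cycle. Dosed once daily by oral gavage for 4 days, suspended in 1.3% Tween 80 / 0.25% CMC. Fasted overnight and bled 24 h after the last dose. Serum TC and glycerol-blanked TG measured enzymatically; VLDL-C by FPLC fractionation with cholesterol assay. n=6, mean ± SEM.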"}, "Cricetinae gen. sp. [17]": {"test_system": "Cricetinae gen. sp.", "experiment": "Effect of compound on total plasma cholesterol levels in 2nd group of cholesterol-fed male hamsters at 10 mg/kg/day after 14 days of treatment", "conditions": "Mesocricetus auratus"}, "Rattus norvegicus [18]": {"test_system": "Rattus norvegicus", "experiment": "Effect of compound on relative liver weight in 4th group of normal chow-fed male rats after a dose of 10 mg/kg/day", "format": "functional", "procedure,_shortened": "as §3"}, "Cricetinae gen. sp. [19]": {"test_system": "Cricetinae gen. sp.", "experiment": "Effect of compound on lactic dehydrogenase (LDH) levels in 4th group of cholesterol-fed male hamsters at 100 mg/kg/day after 14 days of treatment", "conditions": "Mesocricetus auratus"}, "Rattus norvegicus [20]": {"test_system": "Rattus norvegicus", "experiment": "Effect of compound on serum high-density lipoprotein cholesterol concentration in chow-fed male rats at a dose of 100 mg/kg/day", "format": "functional, organism-based", "procedure,_shortened": "as §4"}, "Rattus norvegicus [21]": {"test_system": "Rattus norvegicus", "experiment": "Effect of compound on serum apolipoprotein A1 concentration in chow-fed male rats at a dose of 50 mg/kg/day", "format": "functional, organism-based", "procedure,_shortened": "as §4"}, "Rattus norvegicus [22]": {"test_system": "Rattus norvegicus", "experiment": "Effect of compound on very low-density lipoprotein cholesterol levels in 6th group of normal chow-fed male rats after a dose of 50 mg/kg/day", "format": "functional, organism-based", "procedure,_shortened": "as §5"}, "Rattus norvegicus [23]": {"test_system": "Rattus norvegicus", "experiment": "Effect of compound on lactic dehydrogenase (LDH) levels in 3rd group of normal chow-fed male rats after a dose of 5 mg/kg/day", "format": "functional, organism-based", "procedure,_shortened": "as §1"}, "Rattus norvegicus [24]": {"test_system": "Rattus norvegicus", "experiment": "Effect of compound on total plasma cholesterol levels in 7th group of normal chow-fed male rats after a dose of 100 mg/kg/day", "format": "functional, organism-based", "procedure,_shortened": "as §5"}, "Rattus norvegicus [25]": {"test_system": "Rattus norvegicus", "experiment": "Effect of compound on triglyceride levels in 4th group of normal chow-fed male rats after a dose of 10 mg/kg/day", "format": "functional, organism-based", "procedure,_shortened": "as §5"}, "Rattus norvegicus [26]": {"test_system": "Rattus norvegicus", "experiment": "Effect of compound on lactic dehydrogenase (LDH) levels in 2nd group of normal chow-fed male rats after a dose of 2 mg/kg/day", "format": "functional, organism-based", "procedure,_shortened": "as §1"}, "Rattus norvegicus [27]": {"test_system": "Rattus norvegicus", "experiment": "Effect of compound on aspartate aminotransferase (AST) levels in 5th group of normal chow-fed male rats after a dose of 20 mg/kg/day", "format": "functional, organism-based", "procedure,_shortened": "as §1"}, "Rattus norvegicus [28]": {"test_system": "Rattus norvegicus", "experiment": "Effect of compound on serum apolipoprotein A1 concentration in chow-fed male rats at a dose of 5 mg/kg/day", "format": "functional, organism-based", "procedure,_shortened": "as §4"}}, "data": [{"smiles": "CCN1CC(=O)N(c2cc(Cl)ccc2C)C1=S", "values": [{"measurement": "Serum level", "setting": "Rattus norvegicus [1]", "value": 76, "unit": "mg/dL"}, {"measurement": "Serum level", "setting": "Rattus norvegicus [2]", "value": 61, "unit": "mg/dL"}, {"measurement": "Level", "setting": "Rattus norvegicus [3]", "value": 232, "unit": "U l-1"}, {"measurement": "Liver weight", "setting": "Rattus norvegicus [4]", "value": 8.2, "unit": "g"}, {"measurement": "Relative liver weight", "setting": "Rattus norvegicus [5]", "value": 4.3, "unit": "%"}, {"measurement": "Serum level", "setting": "Cricetinae gen. sp. [6]", "value": 125, "unit": "mg/dL"}, {"measurement": "Level", "setting": "Rattus norvegicus [7]", "value": 214, "unit": "U l-1"}, {"measurement": "Serum level", "setting": "Cricetinae gen. sp. [8]", "value": 191, "unit": "mg/dL"}, {"measurement": "Level", "setting": "Rattus norvegicus [9]", "value": 216, "unit": "U l-1"}, {"measurement": "Serum level", "setting": "Rattus norvegicus [10]", "value": 5.7, "unit": "mg/dL"}, {"measurement": "Level", "setting": "Rattus norvegicus [11]", "value": 182, "unit": "U l-1"}, {"measurement": "Liver weight", "setting": "Rattus norvegicus [12]", "value": 7.3, "unit": "g"}, {"measurement": "Relative liver weight", "setting": "Rattus norvegicus [13]", "value": 4.5, "unit": "%"}, {"measurement": "Serum level", "setting": "Rattus norvegicus [14]", "value": 51.9, "unit": "mg/dL"}, {"measurement": "Change", "setting": "Cricetinae gen. sp. [15]", "value": -34, "unit": "%"}, {"measurement": "Serum level", "setting": "Rattus norvegicus [16]", "value": 3.4, "unit": "mg/dL"}, {"measurement": "Serum level", "setting": "Cricetinae gen. sp. [17]", "value": 370, "unit": "mg/dL"}, {"measurement": "Relative liver weight", "setting": "Rattus norvegicus [18]", "value": 4.3, "unit": "%"}, {"measurement": "Level", "setting": "Cricetinae gen. sp. [19]", "value": 1390, "unit": "U l-1"}, {"measurement": "Serum level", "setting": "Rattus norvegicus [20]", "value": 104, "unit": "mg/dL"}, {"measurement": "Serum level", "setting": "Rattus norvegicus [21]", "value": 88.8, "unit": "mg/dL"}, {"measurement": "Serum level", "setting": "Rattus norvegicus [22]", "value": 6.5, "unit": "mg/dL"}, {"measurement": "Level", "setting": "Rattus norvegicus [23]", "value": 743, "unit": "U l-1"}, {"measurement": "Serum level", "setting": "Rattus norvegicus [24]", "value": 118, "unit": "mg/dL"}, {"measurement": "Serum level", "setting": "Rattus norvegicus [25]", "value": 21, "unit": "mg/dL"}, {"measurement": "Level", "setting": "Rattus norvegicus [26]", "value": 692, "unit": "U l-1"}, {"measurement": "Level", "setting": "Rattus norvegicus [27]", "value": 318, "unit": "U l-1"}, {"measurement": "Serum level", "setting": "Rattus norvegicus [28]", "value": 72.9, "unit": "mg/dL"}]}]}
